Experimental findings from ChEMBL document CHEMBL1156307 (J Med Chem, 2010) are described below.

One data set has as its system HCT-116. Briefly: Antiproliferative activity against human HCT116 cells by MTS assay. It counts as functional, cell-based. The gist of the method:
(§1)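 Monolayer proliferation assay. Cells were seeded at 5000-10000 per well and exposed to eight serial compound dilutions for 72 h. Viability was read by CellTiter-Glo or MTS per the kit protocol, and IC50 was taken from growth curves. Each determination averaged triplicate concentration-inhibition curves. Values are the mean ± standard deviation of two separate determinations.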

Data set [1] can be described thus: Association constant, pKa at pH 2 to 12. It is filed as physicochemical.
Data set [2] is described as follows: Antiproliferative activity against human H1299 cells by MTS assay. It is filed as functional, cell-based. The following applies: NCI-H1299. In outline: as §1
Data set [3] concerns the target Voltage-gated inwardly rectifying potassium channel KCNH2 (Homo sapiens, UniProt Q12809). Nature of the data set: Inhibition of human ERG expressed in CHO cells by automated patch clamp electrophysiology assay.
The next data set deals with Histone deacetylase 1 (Homo sapiens, UniProt Q13547). Nature of the data set: Inhibition of FLAG-tagged HDAC1 expressed in HEK293 cells by fluorescent assay. It is filed as cell-based.
A further data set has as its target Histone deacetylase 2 (Homo sapiens, UniProt Q92769). Nature of the data set: Inhibition of HDAC2 expressed in baculovirus system by fluorescent assay.
Data set [4] has as its target T1, Protein deacetylase HDAC6 (Homo sapiens, UniProt Q9UBN7).
T1 sequence (Q9UBN7 whole entry): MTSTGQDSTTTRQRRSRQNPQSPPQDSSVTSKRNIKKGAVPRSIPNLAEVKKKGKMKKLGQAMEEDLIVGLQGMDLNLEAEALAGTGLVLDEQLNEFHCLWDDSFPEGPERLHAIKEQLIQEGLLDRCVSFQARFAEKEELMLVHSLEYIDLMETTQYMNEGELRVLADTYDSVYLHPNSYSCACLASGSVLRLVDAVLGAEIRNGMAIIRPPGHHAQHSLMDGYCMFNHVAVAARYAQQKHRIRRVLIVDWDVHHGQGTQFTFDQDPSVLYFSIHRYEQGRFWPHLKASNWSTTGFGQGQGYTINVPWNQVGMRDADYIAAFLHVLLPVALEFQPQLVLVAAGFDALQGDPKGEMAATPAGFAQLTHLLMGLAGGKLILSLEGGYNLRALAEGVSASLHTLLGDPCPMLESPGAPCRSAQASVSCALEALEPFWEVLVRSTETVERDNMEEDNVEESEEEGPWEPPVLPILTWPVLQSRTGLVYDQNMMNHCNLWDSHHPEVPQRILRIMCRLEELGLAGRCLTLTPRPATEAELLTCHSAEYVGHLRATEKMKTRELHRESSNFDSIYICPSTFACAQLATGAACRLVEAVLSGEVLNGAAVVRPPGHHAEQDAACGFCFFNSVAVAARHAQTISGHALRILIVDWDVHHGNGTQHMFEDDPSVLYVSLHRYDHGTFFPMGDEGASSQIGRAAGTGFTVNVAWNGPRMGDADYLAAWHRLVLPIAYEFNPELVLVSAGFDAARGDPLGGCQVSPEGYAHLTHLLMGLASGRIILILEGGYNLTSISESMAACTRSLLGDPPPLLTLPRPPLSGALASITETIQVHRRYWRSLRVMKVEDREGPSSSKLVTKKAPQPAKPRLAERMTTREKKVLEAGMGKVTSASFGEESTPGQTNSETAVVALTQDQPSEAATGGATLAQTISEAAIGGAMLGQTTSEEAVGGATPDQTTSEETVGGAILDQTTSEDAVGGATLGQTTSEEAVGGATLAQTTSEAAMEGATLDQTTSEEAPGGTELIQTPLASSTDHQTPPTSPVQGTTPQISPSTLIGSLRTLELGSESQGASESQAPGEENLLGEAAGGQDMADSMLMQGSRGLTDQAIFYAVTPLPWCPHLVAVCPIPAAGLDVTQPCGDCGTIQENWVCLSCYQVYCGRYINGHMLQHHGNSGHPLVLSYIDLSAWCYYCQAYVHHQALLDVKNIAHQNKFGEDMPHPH
Briefly: Inhibition of FLAG-tagged HDAC6 expressed in HEK293 cells by fluorescent assay. It counts as cell-based. The gist of the method: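 HDAC6 immunopurified from 293 cells stably expressing the FLAG-tagged isoform. Deacetylation of the bis-Boc-(Ac)Lys-rhodamine 110 substrate releases a fluorophore, read on a fluorometric plate reader.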

The target of a further data set is T2, Histone deacetylase 8 (Homo sapiens, UniProt Q9BY41).
T2 sequence (Q9BY41 whole entry): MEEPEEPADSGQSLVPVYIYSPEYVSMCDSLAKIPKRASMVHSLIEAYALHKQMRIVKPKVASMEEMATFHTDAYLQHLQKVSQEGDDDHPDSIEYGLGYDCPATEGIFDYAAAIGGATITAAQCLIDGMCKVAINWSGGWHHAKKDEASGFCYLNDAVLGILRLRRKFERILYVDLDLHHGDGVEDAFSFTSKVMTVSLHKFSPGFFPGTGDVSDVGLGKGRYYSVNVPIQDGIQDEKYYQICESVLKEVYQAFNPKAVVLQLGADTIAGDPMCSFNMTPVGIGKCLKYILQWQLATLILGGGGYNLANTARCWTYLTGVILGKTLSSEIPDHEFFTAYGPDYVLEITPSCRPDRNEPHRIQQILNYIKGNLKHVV
Nature of the data set: Inhibition of HDAC8 expressed in baculovirus system by fluorescent assay.

In a further data set the target is Histone deacetylase 3 (Homo sapiens, UniProt O15379). Briefly: Inhibition of FLAG-tagged HDAC3 expressed in HEK293 cells by fluorescent assay. It is filed as cell-based. The gist of the method:
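HDAC3 immunopurified from 293 cells stably expressing FLAG-tagged enzyme. Substrate bis-Boc-(Ac)Lys-rhodamine 110; its deacetylation releases a fluorophore, read on a fluorometric plate reader.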

Another data set has as its target Histone deacetylase 4 (Homo sapiens, UniProt P56524). Nature of the data set: Inhibition of HDAC4 expressed in baculovirus system by fluorescent assay. The gist of the method:
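HDAC4 purified from a baculovirus expression system. Substrate bis-Boc-(Ac)Lys-rhodamine 110; its deacetylation generates a fluorophore, read on a fluorometric plate reader.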

Bounds are passed on as bounds.

Sequence of Histone deacetylase 1 (Q13547 whole entry): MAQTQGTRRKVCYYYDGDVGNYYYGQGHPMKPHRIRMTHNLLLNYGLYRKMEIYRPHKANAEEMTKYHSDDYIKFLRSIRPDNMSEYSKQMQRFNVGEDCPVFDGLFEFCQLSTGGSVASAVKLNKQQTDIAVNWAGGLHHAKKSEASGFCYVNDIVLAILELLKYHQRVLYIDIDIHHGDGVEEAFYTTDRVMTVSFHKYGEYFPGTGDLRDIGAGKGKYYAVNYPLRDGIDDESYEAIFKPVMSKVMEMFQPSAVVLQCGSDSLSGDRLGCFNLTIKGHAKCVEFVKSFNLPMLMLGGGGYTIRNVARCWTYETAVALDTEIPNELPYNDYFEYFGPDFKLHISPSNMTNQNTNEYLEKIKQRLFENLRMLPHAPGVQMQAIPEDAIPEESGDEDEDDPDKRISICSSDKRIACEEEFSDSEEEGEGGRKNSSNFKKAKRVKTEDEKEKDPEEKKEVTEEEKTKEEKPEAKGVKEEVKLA
Sequence of Voltage-gated inwardly rectifying potassium channel KCNH2 (Q12809 whole entry): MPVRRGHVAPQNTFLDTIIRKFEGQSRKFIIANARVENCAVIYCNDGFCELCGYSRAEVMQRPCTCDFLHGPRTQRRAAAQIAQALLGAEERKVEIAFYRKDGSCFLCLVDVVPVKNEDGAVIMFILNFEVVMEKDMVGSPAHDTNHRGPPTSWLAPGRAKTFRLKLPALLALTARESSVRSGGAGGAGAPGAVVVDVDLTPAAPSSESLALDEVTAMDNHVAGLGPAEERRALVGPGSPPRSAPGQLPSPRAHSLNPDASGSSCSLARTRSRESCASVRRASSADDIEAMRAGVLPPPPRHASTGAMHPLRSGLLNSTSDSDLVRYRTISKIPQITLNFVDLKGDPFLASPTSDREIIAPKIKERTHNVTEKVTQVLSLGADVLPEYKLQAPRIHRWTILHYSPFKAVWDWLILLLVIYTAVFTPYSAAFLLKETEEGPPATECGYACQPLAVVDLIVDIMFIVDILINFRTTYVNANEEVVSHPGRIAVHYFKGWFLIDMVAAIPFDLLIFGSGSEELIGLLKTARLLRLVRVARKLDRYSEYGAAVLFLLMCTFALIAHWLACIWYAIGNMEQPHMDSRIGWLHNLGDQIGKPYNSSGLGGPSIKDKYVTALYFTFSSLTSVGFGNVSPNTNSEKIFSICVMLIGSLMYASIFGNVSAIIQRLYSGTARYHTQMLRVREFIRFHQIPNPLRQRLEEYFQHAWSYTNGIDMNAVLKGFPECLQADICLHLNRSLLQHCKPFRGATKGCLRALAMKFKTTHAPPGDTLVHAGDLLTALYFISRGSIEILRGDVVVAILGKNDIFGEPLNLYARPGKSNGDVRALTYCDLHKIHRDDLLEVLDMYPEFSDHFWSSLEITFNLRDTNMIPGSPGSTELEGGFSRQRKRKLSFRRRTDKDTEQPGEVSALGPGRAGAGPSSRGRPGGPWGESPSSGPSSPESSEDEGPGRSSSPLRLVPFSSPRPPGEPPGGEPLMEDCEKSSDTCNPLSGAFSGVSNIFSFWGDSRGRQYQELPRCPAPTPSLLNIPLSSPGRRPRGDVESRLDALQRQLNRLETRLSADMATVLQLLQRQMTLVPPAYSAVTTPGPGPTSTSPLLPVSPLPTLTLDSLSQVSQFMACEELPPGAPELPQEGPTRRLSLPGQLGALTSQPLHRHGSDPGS
Sequence of Histone deacetylase 4 (P56524 whole entry): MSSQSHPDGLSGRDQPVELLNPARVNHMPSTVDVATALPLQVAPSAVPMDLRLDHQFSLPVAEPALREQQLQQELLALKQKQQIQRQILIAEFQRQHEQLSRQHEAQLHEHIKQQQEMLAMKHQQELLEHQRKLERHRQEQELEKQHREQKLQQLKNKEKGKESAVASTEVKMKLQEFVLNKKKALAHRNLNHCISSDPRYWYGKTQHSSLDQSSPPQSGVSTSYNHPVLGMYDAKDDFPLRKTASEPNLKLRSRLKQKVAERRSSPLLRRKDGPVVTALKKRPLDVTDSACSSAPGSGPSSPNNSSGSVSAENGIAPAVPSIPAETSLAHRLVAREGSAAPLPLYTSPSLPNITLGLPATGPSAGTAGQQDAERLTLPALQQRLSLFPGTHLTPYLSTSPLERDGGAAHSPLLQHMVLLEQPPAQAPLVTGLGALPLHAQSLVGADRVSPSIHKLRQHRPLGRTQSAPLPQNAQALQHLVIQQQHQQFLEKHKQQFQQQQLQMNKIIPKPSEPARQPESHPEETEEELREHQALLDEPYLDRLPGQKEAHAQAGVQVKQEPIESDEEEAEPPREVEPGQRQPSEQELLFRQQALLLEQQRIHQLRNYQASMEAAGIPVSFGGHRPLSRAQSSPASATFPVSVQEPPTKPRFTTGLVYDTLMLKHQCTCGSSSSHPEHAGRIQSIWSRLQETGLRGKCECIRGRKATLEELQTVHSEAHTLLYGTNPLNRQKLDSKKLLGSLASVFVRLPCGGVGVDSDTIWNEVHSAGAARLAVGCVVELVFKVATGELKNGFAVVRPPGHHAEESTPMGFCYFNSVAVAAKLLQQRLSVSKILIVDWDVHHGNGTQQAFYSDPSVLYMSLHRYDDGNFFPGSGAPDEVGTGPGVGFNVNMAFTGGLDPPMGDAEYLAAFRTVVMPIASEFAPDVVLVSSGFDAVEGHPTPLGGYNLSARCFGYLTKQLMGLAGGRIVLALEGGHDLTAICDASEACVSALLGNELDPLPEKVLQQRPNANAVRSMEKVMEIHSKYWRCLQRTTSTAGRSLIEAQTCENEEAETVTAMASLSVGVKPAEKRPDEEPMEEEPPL
Sequence of Histone deacetylase 3 (O15379 whole entry): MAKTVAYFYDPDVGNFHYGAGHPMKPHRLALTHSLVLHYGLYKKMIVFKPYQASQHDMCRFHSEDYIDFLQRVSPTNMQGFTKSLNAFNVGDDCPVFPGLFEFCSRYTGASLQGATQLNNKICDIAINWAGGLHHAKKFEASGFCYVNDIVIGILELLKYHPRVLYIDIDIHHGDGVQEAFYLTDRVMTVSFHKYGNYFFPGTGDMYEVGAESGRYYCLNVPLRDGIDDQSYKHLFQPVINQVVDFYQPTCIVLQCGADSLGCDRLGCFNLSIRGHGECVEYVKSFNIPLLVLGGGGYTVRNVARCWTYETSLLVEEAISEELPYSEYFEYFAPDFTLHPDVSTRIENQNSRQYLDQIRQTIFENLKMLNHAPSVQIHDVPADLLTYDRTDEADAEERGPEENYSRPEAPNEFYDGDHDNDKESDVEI
Sequence of Histone deacetylase 2 (Q92769 whole entry): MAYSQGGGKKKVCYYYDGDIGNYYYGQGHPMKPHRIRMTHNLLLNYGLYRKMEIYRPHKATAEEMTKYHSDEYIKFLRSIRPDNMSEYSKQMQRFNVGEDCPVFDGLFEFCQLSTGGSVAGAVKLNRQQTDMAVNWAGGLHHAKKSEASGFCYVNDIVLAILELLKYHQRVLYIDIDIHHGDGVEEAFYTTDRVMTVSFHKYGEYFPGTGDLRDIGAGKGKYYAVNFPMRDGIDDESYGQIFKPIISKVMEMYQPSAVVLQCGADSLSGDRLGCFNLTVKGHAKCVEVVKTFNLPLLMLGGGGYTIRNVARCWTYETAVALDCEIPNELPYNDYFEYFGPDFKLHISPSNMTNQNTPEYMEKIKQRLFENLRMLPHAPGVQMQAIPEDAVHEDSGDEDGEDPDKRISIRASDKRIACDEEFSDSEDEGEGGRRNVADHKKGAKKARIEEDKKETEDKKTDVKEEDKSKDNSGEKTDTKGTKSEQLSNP

Take `CC(C)(C)c1[nH]c2ccccc2c1C1CCCN(Cc2ccc(/C=C/C(=O)NO)cc2Cl)C1` (configuration not stated): the IC50 was 5.2 nM with HCT-116, 60 nM in data set [2] and 9900 nM in data set [3]. The molecule further had a pKa in data set [1] of 7.4.
As for `Cc1[nH]c2ccccc2c1CCN1CCCC1c1ccc(/C=C/C(=O)NO)cc1` (configuration not stated), the IC50 with HCT-116 amounted to 1 nM; in data set [2] it was 4.3 nM; in data set [3] it was 19400 nM.
As for `O=C(/C=C/c1ccc(CN2CCCC(c3c(-c4ccccc4)[nH]c4ccccc34)C2)c(F)c1)NO` (configuration not stated), the IC50 came to 16 nM against Histone deacetylase 1, 11 nM with HCT-116 and 106 nM in data set [2]. For the same molecule, the pKa in data set [1] was found to be 7.4.
As for `CC(C)(C)c1[nH]c2ccccc2c1[C@H]1CCCN(Cc2ccc(/C=C/C(=O)NO)cc2F)C1`, the IC50 in the data set on HCT-116 was found to be 0.8 nM; on Histone deacetylase 2 it was 31 nM; in data set [4] it was 118 nM; on Histone deacetylase 8, 217 nM; in data set [2] it was 5.4 nM; against Histone deacetylase 3, 9 nM. In addition, inhibition at Histone deacetylase 4 was half-maximal at 28 nM (IC50).
Regarding `CC(C)(C)c1[nH]c2ccccc2c1[C@@H]1CCCN(Cc2ccc(/C=C/C(=O)NO)cc2F)C1`, the IC50 was 143 nM with HCT-116; 48 nM against Histone deacetylase 2; 110 nM in [4]; 364 nM on Histone deacetylase 8; 443 nM in data set [2]; 21 nM against Histone deacetylase 3. Half-maximal inhibition against Histone deacetylase 4 (IC50) was put at 38 nM.
On to `CC(C)(C)c1[nH]c2ccccc2c1C1CCCN(Cc2ccc(/C=C/C(=O)NO)cc2)C1` (configuration not stated), for which the 50% inhibitory concentration (IC50) was determined as 0.9 nM in the data set with HCT-116, 6.3 nM in data set [2] and 13500 nM in data set [3]. The pKa in data set [1] stood at 7.8.
Take `Cc1[nH]c2ccccc2c1CCN1Cc2ccc(/C=C/C(=O)NO)cc2C1`: the IC50 against Histone deacetylase 1 amounted to 27 nM; in the data set with HCT-116, 41 nM; in data set [2] it was 232 nM; in [3], 4800 nM.
As for `O=C(/C=C/c1ccc(CN2CCCC(c3c[nH]c4ccccc34)C2)cc1)NO` (configuration not stated), the IC50 against Histone deacetylase 1 turned out to be 11 nM; in the data set on HCT-116, 25 nM; in [2], 141 nM. This molecule also came in with a pKa in data set [1] of 7.3.
Regarding `Cc1[nH]c2ccccc2c1CCN1CCc2ccc(/C=C/C(=O)NO)cc2C1`, the IC50 against Histone deacetylase 1 stood at 13 nM; with HCT-116, 42 nM; in data set [2], 165 nM; in data set [3] it was 2700 nM.
Regarding `O=C(/C=C/c1ccc(CN(CCO)CCc2c[nH]c3ccccc23)cc1)NO` [DACINOSTAT], the IC50 with HCT-116 was found to be 13 nM; in [2], 161 nM.
Take `CC(C)(C)c1[nH]c2ccccc2c1C1CCCN(Cc2ccc(/C=C/C(=O)NO)cc2F)C1` (configuration not stated): the IC50 in the data set with HCT-116 came to 3.8 nM; in [2], 20 nM. The molecule further gave a pKa in [1] of 7.3.
On to `O=C(/C=C/c1ccc(CN2CCCC(c3c[nH]c4ccccc34)C2)c(F)c1)NO` (configuration not stated), for which the IC50 against Histone deacetylase 1 amounted to 136 nM; with HCT-116, 332 nM; in [2], 3520 nM.
With `O=C(/C=C/c1ccc(CN2CCCC(c3c(-c4ccccc4)[nH]c4ccccc34)C2)cc1)NO` (configuration not stated), the IC50 worked out at 11 nM against Histone deacetylase 1, 6.9 nM in the data set with HCT-116 and 31 nM in data set [2]. Further, the pKa in [1] came to 7.7.
`Cc1[nH]c2ccccc2c1CC1CCCCN1Cc1ccc(/C=C/C(=O)NO)cc1` (configuration not stated): the IC50 on Histone deacetylase 1 came to 24 nM; in the data set on HCT-116, 27 nM; in [2] it was 153 nM.
Turning to `Cc1[nH]c2ccccc2c1C1CCCN(Cc2ccc(/C=C/C(=O)NO)cc2)C1` (configuration not stated), the IC50 is 5 nM on Histone deacetylase 1, 5.6 nM with HCT-116, 31 nM in data set [2] and 27600 nM in [3]. In [1], this molecule came in with a pKa of 7.8.
With `Cc1[nH]c2ccccc2c1CCN1CCc2ccc(/C=C/C(=O)NO)cc2CC1`, the IC50 is 76 nM at Histone deacetylase 1, 545 nM with HCT-116, greater than 1000 nM in data set [2] and 3200 nM in data set [3].
As for `Cc1[nH]c2ccccc2c1CCN1CCc2cc(/C=C/C(=O)NO)ccc2C1`, the IC50 at Histone deacetylase 1 was 41 nM; in the data set on HCT-116 it was 119 nM; in [2], 725 nM.
In the case of `Cc1[nH]c2ccccc2c1C1CCN(Cc2ccc(/C=C/C(=O)NO)cc2)C1` (configuration not stated), the IC50 was 2.8 nM at Histone deacetylase 1, 3.2 nM in the data set on HCT-116, 14 nM in data set [2] and 13400 nM in data set [3].

A word on the IC50: it is the concentration at which inhibition is half-maximal. The term pKa denotes the pH at which an ionisable group is half protonated. The low end stands for a group that gives up its proton readily, the high end for a group that holds its proton tightly.
